We go through 13 compounds from PubChem BioAssay.

Experiment [1] can be described thus: inhibitors of TNFa-induced NFkB p65 translocation, primary screen, imaging, HUVEC, MLSMR starter and 10KST1 sets (AID 438;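 active = inhibition above 20% together with a positive visual image hit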;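 also: compound added about 3h40 before a 20 min TNFalpha stimulation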;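 as to inhibition: signal is the nuclear over cytoplasmic p65 intensity ratio per well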). Conditions: HUVEC TNFa-induced p65 nuclear translocation; cell count: measured here: nuclei count (cytotoxicity indicator), at 2.08 µM; inhibition: at 2 µM, stronger effect = higher value, 0% TNFa-plus-vehicle, 100% no-TNFa wells.
Experiment [2] in a line: endothelial E-selectin expression blockers – imaging, HUVEC, immunofluorescence, MLSMR starter and 10KST1 sets, primary screen (AID 487).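 As to inhibition: signal is fraction of cell area covered by stained E-selectin grains.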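 As to nuclei count: 100% = median nuclei count of all wells on the same plate.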 Conditions: HUVEC TNFalpha-induced E-selectin immunofluorescence imaging, at 2 µM; inhibition: stronger effect = higher value; nuclei count: measured here: cell number, toxicity.
Experiment [3] in a line: Primary imaging screen for DUSP6 inhibitors that restore phospho-Erk in transfected HeLa cells, chemical complementation (AID 609;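 active = compounds giving at least 50% inhibition in the cell-based MKP-3 phosphatase rescue imaging test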;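 as to inhibition: phospho-Erk level distribution per well compared with pooled transfected vehicle control wells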). As to conditions: HeLa MKP-3 transfected, phospho-Erk imaging KS statistic, at 10 µM, cells stimulated with TPA for 15 min.
The target in experiment [4] is Dual specificity protein phosphatase 6 (Homo sapiens) (UniProt Q16828). The experiment is described as above. Conditions: HeLa MKP-3 transfected, phospho-Erk imaging KS statistic; at 10 µM; stronger effect = higher value; cells stimulated with TPA for 15 min.
Dual specificity protein phosphatase 6 (Homo sapiens), sequence (Q16828 whole entry, looked up): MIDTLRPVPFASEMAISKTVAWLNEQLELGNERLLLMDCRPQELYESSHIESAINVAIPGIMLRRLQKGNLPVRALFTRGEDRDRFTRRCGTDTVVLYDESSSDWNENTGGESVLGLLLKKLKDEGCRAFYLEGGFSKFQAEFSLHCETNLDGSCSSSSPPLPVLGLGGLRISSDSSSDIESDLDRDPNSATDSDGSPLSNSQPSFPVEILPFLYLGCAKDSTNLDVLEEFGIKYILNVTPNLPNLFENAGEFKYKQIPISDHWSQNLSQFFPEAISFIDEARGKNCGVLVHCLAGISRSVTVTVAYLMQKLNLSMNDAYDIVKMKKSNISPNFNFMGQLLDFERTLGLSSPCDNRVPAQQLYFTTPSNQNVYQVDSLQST
The target of experiment [5] is Voltage-gated potassium channel subunit beta-2 (Rattus norvegicus) (UniProt P62483). Kind of experiment: inhibitors of rat Kvbeta2 reductase activity – biochemical, NADPH fluorescence, primary screen (AID 622;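 active = fluorescence slope higher than the sample average by over 3 SD, cut at about -0.22 in these data, passing the limit was not always enough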;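 also: slope of raw intensity against log time taken from 70 to 1610 s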). As to conditions: recombinant KvBeta, 4-cyanobenzaldehyde reduction, at 10 µM, stronger effect = higher value.
Voltage-gated potassium channel subunit beta-2 (Rattus norvegicus), sequence (P62483 whole entry, looked up): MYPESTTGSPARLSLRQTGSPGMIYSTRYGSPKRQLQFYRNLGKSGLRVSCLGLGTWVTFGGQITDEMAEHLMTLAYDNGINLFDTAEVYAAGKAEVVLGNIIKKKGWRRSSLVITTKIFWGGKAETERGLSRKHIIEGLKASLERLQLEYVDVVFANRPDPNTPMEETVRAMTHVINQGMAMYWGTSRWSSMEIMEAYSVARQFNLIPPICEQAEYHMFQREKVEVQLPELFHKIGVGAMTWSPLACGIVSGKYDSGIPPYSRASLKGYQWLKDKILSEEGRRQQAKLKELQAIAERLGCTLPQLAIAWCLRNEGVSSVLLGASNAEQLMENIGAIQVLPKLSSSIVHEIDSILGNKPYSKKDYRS
The target is the same in experiment [6]. Kind of experiment: enhancers of rat Kvbeta2 NADPH turnover – biochemical, NADPH fluorescence, primary screen (AID 623;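 active = NADPH fluorescence slope more negative than the mean of all samples by about 3 SD, 99.7% confidence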;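 also: fluorescence intensity change per second fitted from 20 to 320 s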). Conditions: Recombinant KvBeta, NADPH fluorescence decrease slope, 10 min; at 10 µM; stronger effect = lower value.
The target of experiment [7] is Muscarinic acetylcholine receptor M4 (Homo sapiens) (UniProt P08173). Kind of experiment: M4-linked GIRK flux change, two-sided – cell-based, HEK293 M4/GIRK, thallium flux, BTC-AM, M4 allosteric agonist project, primary screen (AID 625;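 active = fluorescence slope after compound addition differing from the mean of all tested samples at 99.7% confidence, mostly higher but some lower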;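 also: thallium influx through GIRK channels coupled to M4 in HEK293 cells with BTC-AM dye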). As to conditions: at 10 µM, actives lie on both sides. In a few lines:
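Assay system: HEK293 cells with M4 receptor and GIRK channels / Controls: carbachol and DMSO controls / Schedule: 1 h dye loading, 2 min kinetic read / Technique: kinetic fluorescence with BTC-AM dye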

The nature of experiment [8]: inhibitors of larval lipid processing in zebrafish, primary screen, whole organism, PED6 fluorescence, gall bladder and intestine (AID 686;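 active = a full or partial loss of lipid-probe fluorescence in the fish gall bladder, intestine or both, judged by eye; inactive = no fluorescence loss, or compound toxic to the fish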;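 also: signal comes from phospholipase A2 cleavage of quenched PED6 carried via bile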). Conditions: Zebrafish larvae PED6 lipid processing, fluorescence scoring; screened at 20 µM (by protocol). Put shortly: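 Doses: 20 µM single dose. Test system: live zebrafish larvae aged 5-7 days, whole organism. Quantity: five larvae per well. Measured by: By-eye fluorescence microscopy. Reagent: ingested quenched lipid PED6 at 100 nM. Read-out: visual per-well fluorescence inhibition score. Times: overnight exposure of larvae to compound plus PED6.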

Experiment [9] can be described thus: loss of swimming-algae plug formation – whole organism, Chlamydomonas reinhardtii, WT vs cilia-less mutant, absorbance, 96-well, primary screen (AID 463189;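 active = inhibition at or above 50% relative to wild type and mutant plate controls; inactive = inhibition below 50%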;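 also: 0% = wild type cc124 cells in DMSO and 100% = ciliumless bld1 mutant cells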). As to conditions: Chlamydomonas reinhardtii gravitaxis, OD600 absorbance, 2 days; at 10 µM; stronger effect = higher value.
[10] abbreviates: measured here: cell density z-score.
Setting [11] is: measured here: nuclear c-Myc green intensity z-score.
The mark [12] stands for this setting: measured here: nuclear pErk red intensity z-score, stronger effect = higher value.

The source made the active and inactive calls.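 The calls were made as follows, unless noted: active = visually confirmed hit in the image check and inhibition above 20%; inconclusive = visually confirmed hit but inhibition not above 20%; inactive = no visual hit in the image check.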

Muscarinic acetylcholine receptor M4 (Homo sapiens), sequence (P08173 whole entry, looked up): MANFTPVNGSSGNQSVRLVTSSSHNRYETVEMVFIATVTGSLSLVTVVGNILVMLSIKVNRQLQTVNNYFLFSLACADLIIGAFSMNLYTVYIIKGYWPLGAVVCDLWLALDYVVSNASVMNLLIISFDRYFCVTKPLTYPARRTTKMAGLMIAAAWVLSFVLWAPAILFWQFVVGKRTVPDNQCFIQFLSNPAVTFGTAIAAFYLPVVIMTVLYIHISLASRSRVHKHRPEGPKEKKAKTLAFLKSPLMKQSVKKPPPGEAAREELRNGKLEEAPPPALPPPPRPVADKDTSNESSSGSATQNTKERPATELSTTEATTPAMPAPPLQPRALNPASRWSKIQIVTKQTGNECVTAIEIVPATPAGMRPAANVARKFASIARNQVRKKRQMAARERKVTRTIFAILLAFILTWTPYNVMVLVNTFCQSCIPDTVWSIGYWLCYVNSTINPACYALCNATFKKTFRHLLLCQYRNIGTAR

The inhibition is the change of the read-out against control, counted positive when it falls. For the compound `CCCNc1ncnc2c1cnn2-c1ccc(OC)cc1`, the cell count in experiment [1] was determined as 631. For the same compound, the inhibition is -12.5% (inactive) in experiment [1], -39.6% (inactive) in [2], 1.42% (inactive) in experiment [4] and -16% (inactive) in experiment [9]. Besides, the nuclei count in experiment [2] came out at 185%. Also, the z-score was -1.64 in experiment [3] (setting [10]), -0.363 in experiment [3] (setting [11]) and 0.771 in experiment [3] (setting [12]). Besides, the fluorescence slope in experiment [5] is -0.37 (inactive); in experiment [7], 0.00652 (inactive). In addition, in experiment [6], the NADPH fluorescence slope was -4.9e-05 (inactive). Besides, the compound was called inactive in experiment [8].

`COC(=O)c1ccc(Cn2c(O)c(N=O)c3ccccc32)o1`: the cell count in experiment [1] came out at 485. In addition, the inhibition in [1] was 2% (inactive); in [2], -36.4% (inactive); in [4], 7.42% (inactive); in experiment [9] it was -9.22% (inactive). This compound also came in with a nuclei count in [2] of 122%. Also, the z-score in [3] (setting [10]) was -2.02; in [3] (setting [11]), 0.422; in [3] (setting [12]), -1.72. Besides, the fluorescence slope in experiment [5] was -0.493 (inactive); in [7] it was 0.00432 (inactive). Further, the NADPH fluorescence slope in experiment [6] was -7e-05 (inactive). The outcome in [8] was inactive.

For `CCOc1ccc(C2C=C(c3ccccc3)Nc3ncnn32)cc1` (centres undefined), in [1], the cell count was 531. The inhibition in [1] was -1.1% (inactive); in experiment [2], 58.8% (inactive); in [4], 11.9% (inactive); in [9], 22.6% (inactive). The nuclei count in experiment [2] stood at 151%. The results for the z-score in experiment [3] (setting [10]), in experiment [3] (setting [11]) and in experiment [3] (setting [12]) were -0.603, 0.992 and -0.889, respectively. Besides, the results for the fluorescence slope in [5] and in [7] were -0.0438 (inactive) and 0.00687 (inactive), respectively. The NADPH fluorescence slope in experiment [6] is -6.4e-06 (inactive). In addition, the call in [8] was inactive.

Regarding `Cc1nc(N2CCN(C(=O)c3ccc(Cl)cc3)CC2)c(C#N)c2c1COC(C)(C)C2`, in [1], the cell count was 522. Moreover, the inhibition in [1] was 8.1% (inactive); in experiment [2], 7% (inactive); in experiment [4], 1.98% (inactive); in [9] it was 129% (active). The compound further showed a nuclei count in [2] of 95.8%. The z-score in experiment [3] (setting [10]) is -0.225; in experiment [3] (setting [11]), -0.286; in [3] (setting [12]) it was 0.404. Besides, the figures for the fluorescence slope in [5] and in experiment [7] were -0.335 (inactive) and 0.00518 (inactive), respectively. In addition, in experiment [6], the NADPH fluorescence slope is -2.3e-05 (inactive). Moreover, the compound was called inactive in experiment [8].

Take `O=C(COc1ccc(F)cc1)OCCN1CCOCC1`: in experiment [1], the cell count came out at 565. Further, the inhibition was -8.9% (inactive) in experiment [1], -82.4% (inactive) in experiment [2], -10.6% (inactive) in [4] and -2.61% (inactive) in experiment [9]. For the same compound, the nuclei count in experiment [2] amounted to 135%. For the same compound, the values for the z-score in experiment [3] (setting [10]), in experiment [3] (setting [11]) and in experiment [3] (setting [12]) were -1.31, 0.0144 and 2.07, respectively. Moreover, the figures for the fluorescence slope in [5] and in experiment [7] were -0.449 (inactive) and 0.00404 (inactive), respectively. The NADPH fluorescence slope in [6] is -0.000116 (inactive). In addition, the call in experiment [8] was inactive.

Take `C/C(=N/n1cnnc1)c1cccnc1`: in experiment [1], the cell count was determined as 541. Besides, the inhibition in experiment [1] is 1.3% (inactive); in experiment [2] it was -130% (inactive); in [4], 3.42% (inactive); in [9] it was -7.67% (inactive). Besides, the nuclei count in [2] was found to be 140%. In addition, the figures for the z-score in experiment [3] (setting [10]), in [3] (setting [11]) and in experiment [3] (setting [12]) were 0.514, -0.833 and -1.29, respectively. Besides, the fluorescence slope was -0.448 (inactive) in [5] and 0.00412 (inactive) in experiment [7]. In [6], the NADPH fluorescence slope is -0.000104 (inactive). Further, in [8], the result was inactive.

For the compound `CCNc1sc(C(=O)c2cccs2)c(N)c1C#N`, the cell count in experiment [1] came out at 583. For the same compound, the inhibition in [1] is 0.3% (inactive); in [2] it was -26.4% (inactive); in [4] it was 10.9% (inactive); in experiment [9] it was 24.6% (inactive). Moreover, the nuclei count in experiment [2] came out at 114%. Further, the z-score was 0.394 in experiment [3] (setting [10]), -0.752 in experiment [3] (setting [11]) and 0.076 in [3] (setting [12]). The fluorescence slope in experiment [5] was -0.442 (inactive); in [7], 0.00473 (inactive). Besides, the NADPH fluorescence slope in experiment [6] is -4.6e-05 (inactive). The call in experiment [8] was inactive.

Regarding `COc1ccccc1-c1c(C)oc2c(CN3CCN(C)CC3)c(O)ccc2c1=O`, the cell count in [1] was 672. In addition, the inhibition in experiment [1] was -0.2% (inactive); in experiment [2], -20.6% (inactive); in experiment [4], 14.7% (inactive); in experiment [9], -5.96% (inactive). In experiment [2], this compound gave a nuclei count of 150%. The z-score in [3] (setting [10]) was 0.0584; in experiment [3] (setting [11]), -0.255; in [3] (setting [12]), -0.66. Besides, the fluorescence slope was -0.0259 (inactive) in experiment [5] and 0.00509 (inactive) in [7]. Besides, in experiment [6], the NADPH fluorescence slope was 1.6e-05 (inactive). Moreover, the result in experiment [8] was inactive.

In the case of `COC(=O)NC(Nc1sc2c(c1C(N)=O)CCCC2)(C(=O)OC)C(F)(F)F` (centres undefined), the cell count in experiment [1] was 713. Also, the inhibition in [1] is 11.7% (inactive); in experiment [2], -59.3% (inactive); in experiment [4], -11.4% (inactive); in experiment [9], -3.75% (inactive). In experiment [2], this compound registered a nuclei count of 147%. In addition, the z-score in [3] (setting [10]) is 0.143; in experiment [3] (setting [11]), -0.0847; in [3] (setting [12]), -0.638. The fluorescence slope in experiment [5] was -0.431 (inactive); in experiment [7] it was 0.00518 (inactive). Moreover, the NADPH fluorescence slope in [6] is -7.5e-05 (inactive). Also, the compound was called inactive in [8].

For `CCOC(=O)c1c2c(c(=S)n(-c3ccccc3)c1N)CCC2`, in [1], the cell count came out at 569. The inhibition in [1] is -8.6% (inactive); in experiment [2], -65.1% (inactive); in experiment [4] it was -3.95% (inactive); in experiment [9], 9.7% (inactive). Further, the nuclei count in [2] stood at 135%. Further, the z-score in experiment [3] (setting [10]) was -0.086; in experiment [3] (setting [11]), 1.03; in [3] (setting [12]) it was -0.638. The fluorescence slope is -0.463 (inactive) in [5] and 0.00449 (inactive) in experiment [7]. Further, in experiment [6], the NADPH fluorescence slope was -9.5e-05 (inactive). In experiment [8], the compound was called inactive.

In the case of `Cc1[nH]nc(-c2ccc(O)cc2O)c1Oc1ccccc1`, the cell count in experiment [1] was found to be 565. The inhibition in experiment [1] was -2.3% (inactive); in experiment [2] it was -110% (inactive); in experiment [4], 15.9% (inactive); in experiment [9] it was 9.24% (inactive). For the same compound, the nuclei count in experiment [2] stood at 175%. For the same compound, the values for the z-score in [3] (setting [10]), in experiment [3] (setting [11]) and in [3] (setting [12]) were 1.43, -0.0429 and -0.868, respectively. For the same compound, the results for the fluorescence slope in experiment [5] and in [7] were -0.433 (inactive) and 0.00505 (inactive), respectively. Further, the NADPH fluorescence slope in [6] was -7e-05 (inactive). In addition, the outcome in experiment [8] was inactive.

Consider `Cn1c(=O)c2c(nc(Oc3ccc4c(c3)OCO4)n2Cc2ccc(Br)cc2)n(C)c1=O`, for which, in experiment [1], the cell count came to 619. The inhibition was 8.1% (inactive) in experiment [1], -44% (inactive) in experiment [2], 7.93% (inactive) in experiment [4] and 29.5% (inactive) in [9]. In [2], this compound had a nuclei count of 123%. Moreover, the z-score in experiment [3] (setting [10]) was 0.319; in experiment [3] (setting [11]), -0.507; in experiment [3] (setting [12]) it was 0.317. Besides, the fluorescence slope was -0.562 (inactive) in experiment [5] and 0.00702 (inactive) in experiment [7]. For the same compound, the NADPH fluorescence slope in experiment [6] is -3.8e-05 (inactive). Also, the compound was called inactive in experiment [8].

Take `CC(O)CNc1nc2c(c(=O)n(C)c(=O)n2C)n1Cc1cccc(C(F)(F)F)c1` (centres undefined): in experiment [1], the cell count worked out at 679. Besides, the inhibition was -9.1% (inactive) in [1], -182% (inactive) in [2], 11.9% (inactive) in [4] and 4.09% (inactive) in experiment [9]. In experiment [2], this compound yielded a nuclei count of 176%. The z-score is 0.999 in experiment [3] (setting [10]), -1.51 in experiment [3] (setting [11]) and -1.36 in experiment [3] (setting [12]). For the same compound, the fluorescence slope in [5] is -0.511 (inactive); in experiment [7], 0.00932 (inactive). Besides, the NADPH fluorescence slope in [6] was -5e-05 (inactive). Moreover, the compound was classed as inactive in experiment [8].
